This is a sample that favours compounds with a hit; in the whole collection about 2% have one here.
STAT3 inh – STAT3 signaling inhibition. actives 0.89% (n = 190,000). U3A cells, IL-6 STAT3-luciferase reporter, luminescence; host cell line lacks STAT1. AID 862. inhibition, % at 5.5 µM;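 active = inhibition above the mean inhibition across all screened compounds plus 3 SD, cut at about 44% in these data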;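 note: 0% = DMSO only wells and 100% = 100 µM nifuroxazide control wells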
HSP90 refold inh – blocks HSP90-mediated luciferase refolding in reticulocyte lysate | actives 0.91% (n = 290,000) | Rabbit reticulocyte lysate, luciferase refolding luminescence, 3 h | inhibition, % at 5.6 µM | AID 1789;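 active = inhibition above the screen-wide mean plus 3 SD, computed separately per campaign, cut at about 16% in these data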;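 note: 0% = DMSO wells and 100% = 60 µM geldanamycin wells; inhibitors lower the luminescence because luciferase stays unfolded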
STAT3 act – increases IL-6 driven STAT3 reporter signal; U3A cells, IL-6 STAT3-luciferase reporter, luminescence; 100% = signal with IL-6 EC80 alone; activation (% of control), % at 5.6 µM; actives 0.91% (n = 190,000); AID 871;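 active = activation above the screen-wide mean of compound activation plus 3 SD, cut at about 130% in these data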;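 note: 0% = background luminescence of wells with medium and substrate only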
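Test system: human U3A cells carrying STAT3-luciferase construct; control set: IL-6-only wells as 100% reference; timing: compound pre-incubation 1 h before IL-6, then 6 h stimulation at 37 °C; also added: IL-6 stimulus at 33 ng/mL final; evaluation: % activation versus median of IL-6-stimulated wells; detection: reporter luminescence signal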
STAT1 inh – reduces IFN-gamma driven STAT1 reporter signal. NIH 3T3 STAT1-luciferase reporter, luminescence. inhibition, % at 5.5 µM. actives 0.35% (n = 200,000);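 active = inhibition above a set limit, the mean inhibition across all tested compounds plus 3 SD, cut at about 34% in these data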;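 note: 0% = IFN-gamma with DMSO and 100% = IFN-gamma with 300 µM nifuroxazide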
HSP90 inh confirm – HSP90 inhibition, confirmation assay | rabbit reticulocyte lysate, luciferase refolding luminescence, 3 h | inhibition, % at 5.9 µM | AID 1846 | actives 64% (n = 2,300) | shares compounds with HSP90 refold inh; in the data active = inhibition above about 18%;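 note: 0% = vehicle wells and 100% = reference inhibitor wells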
luciferase ctr – counter-screen for HSP90 inhibitors: inhibitors of firefly luciferase; shares compounds with HSP90 refold inh; purified native firefly luciferase, luminescence; inhibition, % at 5.9 µM; actives 48% (n = 2,300); AID 1847;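 active = inhibition above the mean inhibition of all tested sample wells plus 3 SD, cut at about 10% in these data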;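 note: 0% = DMSO with luciferase and 100% = wells lacking luciferase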
Target sequence (P08659 whole entry, looked up): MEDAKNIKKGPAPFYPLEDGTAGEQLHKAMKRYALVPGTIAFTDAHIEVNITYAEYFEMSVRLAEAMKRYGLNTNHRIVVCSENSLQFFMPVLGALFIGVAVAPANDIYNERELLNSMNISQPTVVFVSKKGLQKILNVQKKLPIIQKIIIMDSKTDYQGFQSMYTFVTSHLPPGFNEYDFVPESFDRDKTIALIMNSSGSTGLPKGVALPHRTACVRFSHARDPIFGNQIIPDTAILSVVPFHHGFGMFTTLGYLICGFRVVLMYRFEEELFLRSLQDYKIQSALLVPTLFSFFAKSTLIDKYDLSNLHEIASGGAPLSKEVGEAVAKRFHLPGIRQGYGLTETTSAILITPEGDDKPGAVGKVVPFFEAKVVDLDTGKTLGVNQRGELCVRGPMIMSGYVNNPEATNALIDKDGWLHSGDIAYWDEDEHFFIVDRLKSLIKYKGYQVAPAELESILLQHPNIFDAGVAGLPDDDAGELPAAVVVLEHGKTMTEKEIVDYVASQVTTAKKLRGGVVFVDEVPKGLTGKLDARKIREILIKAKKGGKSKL
* hit, by the source's call; . = no result shown.

SMILES	STAT3 inh	HSP90 refold inh	STAT3 act	STAT1 inh	HSP90 inh confirm	luciferase ctr
CCOC(=O)c1ccc(-n2c(C)nc3ccc(Br)cc3c2=O)cc1	.	3	.	.	.	.
O=C(N/N=C/c1ccc(OCc2ccc(F)cc2)cc1)c1ccccc1	-4	-1	109	-9	.	.
COc1ccc(OCCC(=O)Nc2nccs2)cc1	-1	2	101	-7	.	.
CSc1cccc(NC(=O)CCNS(=O)(=O)c2ccc3[nH]c(=O)oc3c2)c1	.	0	.	.	.	.
CC(C)(C)c1ccc(OCc2ccc(C(=O)Nc3cccnc3)o2)cc1	.	26*	.	.	23*	-6
COC(=O)c1cccc(NC(=O)CCc2ccccc2)c1	-8	-4	111	-12	.	.
CC(=O)Nc1ccc2nc(-c3ccccn3)[nH]c2c1	1	2	108	-26	.	.
Cc1cc(C)c2nc(NC(=O)c3ccco3)sc2c1	.	18*	.	.	39*	33*
CCC(=O)C1CCCN(C(=O)c2ccc3nc(-c4cccc(OC)c4)oc3c2)C1 (configuration not stated)	.	25*	.	.	32*	15*
CCCC(=O)NC(c1ccccc1)c1ccc2cccnc2c1O (configuration not stated)	.	20*	.	.	18*	-3
Cc1cc(C(=O)Cn2nnc3ccccc3c2=O)c(C)n1-c1ccccc1F	22	62*	86	-32	70*	54*
COc1ccccc1OCc1nc2ccccc2[nH]1	10	0	95	-34	.	.
C[n+]1cccc2ccc3c(c21)OC(N)=C(C#N)C3c1ccccc1 (configuration not stated)	.	9	.	.	.	.
COc1cccc(C(=O)Nc2ccc(N3CCN(S(C)(=O)=O)CC3)cc2)c1	-3	18*	102	-13	-8	-19
CC(=O)N1N=C(c2ccco2)CC1c1cc2ccc(C)cc2nc1Cl (configuration not stated)	.	-6	.	.	.	.
COc1ccc2c(c1)CCC(C)N2C(=O)C(=O)c1c[nH]c2ccccc12 (configuration not stated)	.	-1	.	.	.	.
CCn1c2c(c(=N)c3c1CCC3)CCC2	9	-5	95	-4	.	.
Cn1nc(-c2ccc(Cl)cc2)c2cc(C(=O)N3CCN(c4ccccn4)CC3)sc21	7	2	101	10	.	.
Cn1cccc1/C=N/N1CCN(c2ccccc2)CC1	21	21*	87	-13	6	-9
Cc1cc[n+](-c2[nH]c(=O)sc2/C=N/N=C(\[O-])c2ccccc2)cc1C	4	18*	98	-6	-6	-14
COc1ccc(N(/N=C2\Sc3ccccc3C2=O)C(C)=O)cc1	6	20*	100	-55	73*	-19
CCOc1ccc(CCNC(=O)C2CCN(c3nn4c(=O)cc(C)nc4s3)CC2)cc1	1	18*	103	1	-9	-12
COc1ccc(-n2ncc3c(NCCN4CCOCC4)ncnc32)cc1	1	26*	106	-27	27*	19*
Cc1cc(C)n2nc(C(=O)N3CCCC(N4CCN(c5ccccc5C)CC4)C3)cc2n1 (configuration not stated)	.	1	.	.	.	.
O=C(c1cc2c(s1)CCCC2)N1CCN(c2ccccc2)CC1	12	-3	99	-8	.	.
SMILES	STAT3 inh	HSP90 refold inh	STAT3 act	STAT1 inh	HSP90 inh confirm	luciferase ctr
O=C(/C=C/Nc1ccc(F)c(Cl)c1)c1ccccc1	.	1	.	.	.	.
CCOC(=O)N1CCN(S(=O)(=O)c2cc(OCC(=O)NC3CCCCC3)c(C)cc2Cl)CC1	6	-6	97	14	.	.
O=C(O)c1ccc(N/N=C/c2ccc3c(c2)OCO3)cc1	80*	82*	34	93*	94*	88*
Cc1cc[n+](-c2[nH]c(=O)sc2/C=N/N=C(\[O-])c2ccncc2)cc1C	.	1	.	.	.	.
Cc1ccc(-c2nc(N3CCN(C)CC3)c3ccccc3n2)cc1	.	2	.	.	.	.
Cc1ccc2c(c1)sc(=NC(=O)c1cccs1)n2C	88*	28*	32	81*	84*	80*
Cc1ccc(C)c(OCC(=O)Nc2ccncc2)c1	.	1	.	.	.	.
O=C(C1=NN[C@@H]2C(=O)N(Cc3ccccc3)C(=O)[C@H]12)c1ccc([N+](=O)[O-])cc1	.	9	.	.	.	.
CN(C)c1ccc(/C=C2\SC(=O)N(CCc3nnc(N)s3)C2=O)cc1	.	37*	.	.	85*	82*
Cc1nc2ccccc2n1CC(=O)OCC(=O)NCc1ccccc1	4	0	101	2	.	.
Cc1ccc(C)c(C(=O)CSc2nnnn2C(C)C)c1	16	0	90	-10	.	.
COc1cccc(CN2CCN(Cc3cc4ccccc4o3)CC2CCO)c1 (configuration not stated)	.	1	.	.	.	.
O=C(/C=C/Nc1ccccc1Br)c1ccccn1	109*	87*	10	94*	98*	94*
Cc1ccsc1C(=O)C1CCCN(Cc2cc(F)ccc2-n2cccn2)C1 (configuration not stated)	-6	0	109	7	.	.
Cc1c(N=Cc2nc3ccccc3n2C)c(=O)n(-c2ccccc2)n1C	-10	32*	117	-29	37*	26*
CCC1CCCCN1C(=O)COc1ccc(F)cc1 (configuration not stated)	14	1	90	8	.	.
CCCc1ccc(OCc2ccc(C(=O)OC)o2)c(OC)c1	-12	24*	110	-35	30*	-21
O=C(O)CCCN1C(=O)/C(=C\c2ccco2)SC1=S	14	4	91	13	.	.
COC(=O)CC1=C(C)C(=O)CC2C(C)(C)CCCC12C (configuration not stated)	1	19*	101	-1	1	-7
O=C(CCCc1ccccc1)c1ccc2c(c1)OCCO2	108*	77*	11	92*	97*	94*
CN(C)c1ccc(N=Nc2ccc(C(=O)O)cc2)cc1	.	31*	.	.	53*	84*
O=C(NCc1ccc(Cl)cc1)N1CCN(S(=O)(=O)c2ccccc2)CC1	.	38*	.	.	-1	-6
COc1ccc(Br)cc1CNC(=O)Cc1c(C(=O)O)[nH]c2ccc(Cl)cc12	0	1	101	-3	.	.
COc1ccc(Cl)cc1NC(=O)CC1S/C(=N/N=C2CCCCCC2)NC1=O (configuration not stated)	.	-2	.	.	.	.
S=c1[nH]nc(-c2ccc(Cl)cc2)n1Cc1ccccc1	12	46*	93	-1	-6	-8
SMILES	STAT3 inh	HSP90 refold inh	STAT3 act	STAT1 inh	HSP90 inh confirm	luciferase ctr
O=c1/c(=C\c2cccn2-c2ccccc2)sc2nc3ccccc3n12	8	-4	99	-8	.	.
O=c1oc2ccc(Cl)cc2nc1/C=C(\O)c1ccco1	.	82*	.	.	79*	-5
O=C(Nc1ncc([N+](=O)[O-])s1)c1cccc([N+](=O)[O-])c1	.	16*	.	.	60*	34*
COC(=O)c1ccc(COc2ccc3c(c2)CCC3)o1	.	23*	.	.	40*	-16
O=C(O)c1cc(N/N=C/c2cccs2)ccc1Cl	-30	24*	130	-12	67*	21*
CCOC(=O)c1cn[nH]c1NC(=S)Nc1ccc(OC)cc1	.	65*	.	.	65*	62*
COc1ccc(C(=O)NC2CCN(C(=S)Nc3cccc(C)c3)CC2)cc1	25	21*	84	6	5	-1
Cc1cc(OCC(=O)Nc2ccc(S(=O)(=O)N3CCN(C)CC3)cc2)ccc1Br	.	1	.	.	.	.
Cc1ccc(NC(=O)CS(=O)c2ccccc2N)c(C)c1 (configuration not stated)	.	2	.	.	.	.
CCc1ccc2oc(-c3ccc(OC)cc3)cc(=Nc3cccc(C(=O)O)c3)c2c1	27	24*	79	11	10	3

From PubChem
